Screening data (PubChem)
JMJD2C inh = human JMJD2C demethylase inhibition. Q9H3R0. GST-JMJD2C(1-420) H3K9me3 demethylation, DELFIA europium. inhibition, % at 2.35 µM. 0.069% of 330,000 active. AID 2099;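 active = more than half of a compound's replicate wells show inhibition beyond 50%, single wells judged on their own value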;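 note: signal counts dimethyl H3K9 product captured on neutravidin plate; 0% = median of DMSO wells and 100% = 0.3 times that DMSO median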
p-CIP stab down = p/CIP protein destabilization; Q05BA5; F442A p/CIP-EGFP cells, EGFP fluorescence, 16 h; decrease of EGFP signal, % at 10 µM; 0.01% of 290,000 active;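 active = EGFP signal decrease of at least 30% at 10 µM or well 3 SD below plate mean, unless failing retest; inactive = the rest, including hits failing retest or dose response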
VLA-4 inh = inhibition in a human VLA-4 binding assay; P13612; VLA-4 expressing cells, ligand binding flow cytometry; inhibition, % (about 7 µM as worked out from the volumes in the protocol); 0.2% of 330,000 active; AID 2557; in the data active = inhibition above about 50%
Arr AP2 block = human beta-arrestin and AP2 interaction inhibition | inhibition, % at 10 µM | AID 504490 | 0.31% of 340,000 active | FITC-arrestin peptide / GST-AP2 beads, flow cytometry; AP2 beta2 appendage carries R879A mutation;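 active = inhibition above a set limit, near 3 SD of compounds lacking own fluorescence, cut at about 54% in these data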;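 note: plate controls were DMSO wells for no effect and 5 µM unlabelled arrestin peptide for full effect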
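System: GST-AP2 R879A glutathione beads. Medium: PBS with 0.05% Tween 20 and 0.1% BSA. Also added: FITC-arrestin peptide, 50 nM. Incubation: 12 min plus 1 h, RT. Measured by: high-throughput flow cytometry of beads, ex 488, em 535 nm. Evaluation: percent drop in bead-associated FITC signal.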
VLA-4 allo CP = confirmation of allosteric modulators of human VLA-4 integrin | inhibition, % at 6.7 µM | U937 cells, HUTS-21 LIBS mAb binding, flow cytometry; LDV ligand present at threefold Kd | AID 2813 | 2% of 1,300 active | shares compounds with VLA-4 inh; in the data active = inhibition above about 40%;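 note: 0% = ligand without compound and 100% = no ligand background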
Active calls of the source: *; i = inactive; / = no result shown; ! = a repeat was not active. In the library only some 0.57% were active in any assay of this set; here they are far more common.

SMILES	JMJD2C inh	p-CIP stab down	VLA-4 inh	Arr AP2 block	VLA-4 allo CP
O=C(Nc1ccc(Cl)c(Cl)c1)OCc1cnc(Cl)s1	-5	-6	2	0	10
Cc1ccc(-c2nc3cc(NC(=O)C(C)C)ccc3o2)cc1	-6	-3	-2	-10	/
CCn1nnnc1SCC(=O)c1cccc(OC)c1	-2	-1	6	15	/
CCCN(CC(=O)Nc1ccccc1OC)C(=O)Cn1c(=O)oc2ccccc21	/	/	/	-22	3
CC(C)OC(=O)NCCOC(=O)Nc1ccc(Cl)c(Cl)c1	-3	3	-1	4	/
O=C(c1ccco1)N1CCN(C(=O)c2cc(-c3ccccc3)nc3ccccc23)CC1	3	-15	-3	3	/
CC(C)c1ccccc1-n1c(SCC(=O)N2CCc3ccccc3C2)nc2ccccc2c1=O	-4	-11	55*	-3	8
Cc1ccc(-c2nn3c(C)nnc3c3ccccc23)cc1S(=O)(=O)N1CCN(CCO)CC1	9	-16	25	18	-3
Cc1cc(C)cc(N(CC(=O)Nc2ccc(Br)cc2)S(=O)(=O)c2c(C)[nH]c(=O)[nH]c2=O)c1	9	7	2	3	12
CCOC(=O)C1=C(COC(=O)CSc2ccc(C)cc2)NC(=O)NC1C (stereo not drawn)	10	/	5	-8	/
CC(C)C(NS(=O)(=O)c1ccc2c(c1)C(C)(C)C(=O)N2C)C(=O)NCc1ccccc1Cl (stereo not drawn)	-5	-1	74*	-6	-15
CCc1ccc(N2CCN(CCNC(=O)Nc3ccccc3)CC2)cc1	6	-105	5	7	/
Cc1ccccc1N1CC(=O)N(c2ccccc2C)CC1=O	-2	-12	-16	0	/
COc1ccc(NC(=O)CCn2c(=S)[nH]c3ccccc3c2=O)cc1	1	-2	18	25	/
CCC(=O)Nc1ccc2c(c1)ncn2-c1ccccc1	0	-5	53*	2	-4
Cc1cccc(OCCCC(=O)NC(C)c2ccccc2)c1 (stereo not drawn)	-1	-4	-10	8	/
CC(=O)c1ccc(N2CCN(C(=S)NCc3ccco3)CC2)cc1	-21	-11	-11	-17	/
O=C(c1ccco1)N1CCN(C(c2ccccc2)c2nnnn2Cc2cccs2)CC1 (stereo not drawn)	6	1	13	3	/
Cc1ccc(-c2nn3c(C)nnc3c3ccccc23)cc1S(=O)(=O)NCc1ccco1	4	-14	-5	-12	0
CN1C(=O)C(C)(C)c2cc(S(=O)(=O)NCc3ccc(Cl)cc3)ccc21	-3	-13	0	2	0
O=C(Nc1ccc(Cl)c(Cl)c1)OCc1cncs1	-1	3	4	12	-3
CCN(C(=O)Cn1c(=O)oc2ccccc21)c1cccc(C)c1	-5	-9	7	-9	/
c1ccc(Oc2ccc(-c3ccn[nH]3)cc2)cc1	7	3	14	-17	/
O=C(COC(=O)c1ccccc1Cl)NC1CCCCCC1	-2	/	-6	8	-5
CC12CN3CC(C)(CN(C1)C3c1cc(Br)ccc1O)C2=O (stereo not drawn)	-3	3	6	2	/
SMILES	JMJD2C inh	p-CIP stab down	VLA-4 inh	Arr AP2 block	VLA-4 allo CP
O=C1CCCc2ccccc2N1Cc1ccc(F)cc1	-3	-9	52*	15	1
COc1cc2cc(CN(C(=O)NC3CCCCC3)C3CCCC3)c(=O)[nH]c2cc1OC	-18	3	7	6	/
COCCn1nnnc1C(C(C)C)N(Cc1ccccc1)Cc1cc2cc(OC)ccc2[nH]c1=O (stereo not drawn)	/	5	/	-3	/
O=C(NCCCn1ccnc1)c1ccc(-c2ccccc2)cc1	5	5	45	-2	0
CC(C)NC(=O)CS(=O)(=O)c1ccccc1	0	-4	50*	6	6
O=C(c1ccco1)N1CCN(C(=O)c2cc(-c3ccncc3)nc3ccc(Br)cc23)CC1	-8	/	-1	1	2
C=CCc1ccccc1OCC(=O)OCCNC(=O)c1cccnc1	0	-4	8	-6	/
Cc1cc(Nc2ccccc2)nc2cc(O)ccc12	2	-15	56*	28	-11
NS(=O)(=O)c1ccc(-n2nncc2C23CC4CC(CC(C4)C2)C3)cc1	0	9	3	7	/
O=C(Nc1ccccc1)OCc1cncs1	2	3	7	-12	6
Cc1ccc(C(=O)Nc2nc3ccc(S(C)(=O)=O)cc3s2)cc1C	-4	-9	3	29	/
CC1CCCN(C(=O)CSc2n[nH]c(-c3cccs3)n2)C1 (stereo not drawn)	-1	/	7	2	/
CCOC(=O)N1CCN(C(=O)c2ccc3c(c2)ncn3C2CCCC2)CC1	9	-1	-4	0	/
Cc1ccc(S(=O)(=O)NNC(=O)CCC(=O)Nc2ccc(C)cc2C)cc1	-3	2	47	-5	-12
O=C(COC(=O)c1nsc(Cl)c1Cl)NC1CCCC1	5	-5	15	10	/
Cc1ccc(S(=O)(=O)Nc2ccc(N(C)C)cc2)cc1	6	0	8	26	5
COc1cc(CC(=O)OCC(=O)c2ccc3c(c2)OCCO3)cc(OC)c1OC	-4	-10	91*	-20	-6
Cc1cc(C(=O)NNCc2ccccc2)no1	/	/	56*	1	6
O=C(Nc1ccccc1)OCc1cnc(Cl)s1	-2	5	0	-3	3
Cc1ccc(CCNS(=O)(=O)c2ccc3c(c2)C(C)(C)C(=O)N3C)cc1	-4	6	-24	17	/
CC1CN(C(=O)Cn2c(=O)oc3ccccc32)CC(C)O1 (stereo not drawn)	0	-11	-9	-6	-15
O=C(C(c1ccccc1)c1ccccc1)N1CCCc2ccccc21	18	0	19	28	/
Cc1cc(C(=O)Nn2c(C)nc3ccccc3c2=O)ccc1[N+](=O)[O-]	-9	10	-10	-13	/
CN(Cc1cnc2nc(N)nc(N)c2n1)c1ccc(C(=O)N[C@@H](CCC(=O)O)C(=O)O)cc1	-17	/	55*!	-3	-2
COc1cccc(N2CCN(C(=O)c3ccc(Cl)c(NC4=NC5CS(=O)(=O)CC5S4)c3)CC2)c1 (stereo not drawn)	0	-9	0	50	0
SMILES	JMJD2C inh	p-CIP stab down	VLA-4 inh	Arr AP2 block	VLA-4 allo CP
CN(CCCN1CCOCC1)C(=O)c1ccc2nc(Cc3cccc(Cl)c3)oc2c1	-7	16	-7	34	/
CCOc1ccc(NC(=O)CN(c2ccc(OCC)cc2)S(=O)(=O)c2c(C)[nH]c(=O)[nH]c2=O)cc1	26	17	-5	4	10
Cn1c(NC(=O)c2ccc(C(C)(C)C)cc2)cc(=O)n(C)c1=O	6	8	53*	23	4
Cc1cc(S(=O)(=O)N2CCCC2)c(C)s1	5	-7	-1	11	/
Cc1ccccc1C(=O)NC(=S)NCC(=O)c1ccccc1	-4	2	-6	-6	/
Cc1cc(NN)nc(NS(=O)(=O)c2ccccc2)n1	-20	-14	8	34	/
O=C(C1CCN(S(=O)(=O)c2ccc(Cl)cc2)CC1)N1CCCC1	4	15	0	2	/
